Bioassay records deposited in PubChem by several laboratories.
CRFBP-R2 agonist = agonists of human CRF-binding protein/CRF-R2 receptor complex | HEK293 CRF-R2/CRF-BP, calcium dye fluorescence (FLIPR); percent of saturating CRF peptide response | activation, % at 13.2 µM | hit rate 0.46% among 350,000 | AID 588473;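 active = activation of at least 50%, plus an integration ratio under a set limit after plate pattern correction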
CRFR2-BP antag = antagonists of CRF-binding protein/CRF-R2 receptor complex. HEK293 CRF-R2/CRF-BP, CRF-induced calcium fluorescence. inhibition, % at 11.8 µM. hit rate 0.59% among 350,000. AID 588475;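 active = inhibition of the ligand-induced calcium signal above about 50% at the single tested concentration, limit read from the data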
Tn6 DDE FP = inhibitors of Tn6 peptide binding to human fibrin DD(E) | AID 720509 | inhibition, % at 8.3 µM | hit rate 0.21% among 370,000 | Fibrin DD(E) TRITC-Tn6 fluorescence polarization displacement;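 active = inhibition above a per-campaign cutoff: mean of compounds within control limits plus 3 SD, cut at about 15% in these data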
Target sequence (P02675 whole entry, looked up): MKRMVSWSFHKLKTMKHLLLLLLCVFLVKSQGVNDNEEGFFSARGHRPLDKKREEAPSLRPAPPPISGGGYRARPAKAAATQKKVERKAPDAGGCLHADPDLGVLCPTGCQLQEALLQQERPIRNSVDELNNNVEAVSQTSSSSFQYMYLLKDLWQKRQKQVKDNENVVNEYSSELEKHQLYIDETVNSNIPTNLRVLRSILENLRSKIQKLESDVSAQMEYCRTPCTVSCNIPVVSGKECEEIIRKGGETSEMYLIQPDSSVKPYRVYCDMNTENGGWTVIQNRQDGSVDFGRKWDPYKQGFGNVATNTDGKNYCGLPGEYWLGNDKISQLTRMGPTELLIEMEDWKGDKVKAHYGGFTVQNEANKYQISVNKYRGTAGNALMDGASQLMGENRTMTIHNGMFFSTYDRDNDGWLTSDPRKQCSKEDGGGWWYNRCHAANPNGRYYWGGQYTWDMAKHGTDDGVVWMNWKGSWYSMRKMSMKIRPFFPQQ
cardiac RTF act = increases calcium sensitivity of human cardiac regulated thin filaments. AID 493008. IANBD-labeled TnC RTF fluorescence at EC20 calcium; 0% EC20 calcium, 100% full calcium. P19429+P45379. hit rate 0.24% among 340,000. activation, % at 7.2 µM;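 active = activation above the mean over all tested compounds plus 3 SD, cut at about 30% in these data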;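 also: rise in fluorescence read as greater calcium sensitivity of cardiac thin filaments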
RTF Ca sens inh = cardiac RTF calcium desensitization. P19429+P45379. IANBD-labeled cardiac RTF, Ca2+ fluorescence. inhibition, % at 7.15 µM. hit rate 0.12% among 340,000;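 active = inhibition above the mean inhibition of all tested compounds plus 3 SD, cut at about 17% in these data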;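 also: assay run at fixed EC70 calcium of 1.6 mM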
Tn7 DDE FP = disrupts Tn7 cyclic peptide binding to fibrin D-Dimer-E complex. P02675. FP displacement of FITC-Tn7 peptide from fibrin DD(E); 0% = median of compound wells per plate. inhibition, % at 8.3 µM. hit rate 0.13% among 370,000. AID 720508;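 active = inhibition above the mean of compounds falling within the control limits plus 3 SD of them, cut at about 14% in these data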
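Test system – human fibrin DD(E) · Times – 10 min preincubation, 3 h with tracer, room temperature · Detection – fluorescence polarization of the labelled Tn7 tracer · Measure – percent inhibition normalized to high-control wells · Benchmarks – high control wells with 10 µM unlabelled Aha-Tn7 peptide (full inhibition) · Repeats – singlicate testing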
Numbers stand for hits; – = inactive; · = not tested or not shown; + = active, no number. Shown are actives, neighbours in structure and some others; about 1.4% of the full set was active somewhere.

SMILES | CRFBP-R2 agonist | CRFR2-BP antag | Tn6 DDE FP | cardiac RTF act | RTF Ca sens inh | Tn7 DDE FP
O=C(NCCc1ccccc1F)c1[nH]c(C(F)(F)F)nc1-c1ccccc1 | · | · | – | · | · | –
CC(c1ccc(Cl)cc1)N(CCN(C)C)c1ccccn1 (stereo not given) | · | · | – | · | · | –
c1ccc2c(c1)CCCN2Cc1nnnn1CC1CCCO1 (stereo not given) | – | – | – | 37.1 | – | –
Cc1cccc(CCN2C(Nc3ccccc3)=NC[C@@H]2CC(C)C)c1 | 111 | – | – | – | – | –
COc1ccc(C2C(C(=O)Nc3ccc(F)cc3)CCC(=O)N2c2ccc(OC)cc2)cc1 (stereo not given) | · | · | – | · | · | –
CCCCCn1c(=NC(=O)c2cccnc2)c(C#N)cc2c(=O)n3cccc(C)c3nc21 | 63 | – | – | – | – | –
Clc1ccc(C2=CC(c3ccco3)n3ncnc3N2)cc1 (stereo not given) | 349 | – | – | 217 | – | 16
C#CCN1c2ccccc2Sc2cccnc21 | – | – | – | 29.7 | – | –
COc1ccc(CN(CC#Cc2ccc(C)cc2)C(N)=NC(=O)CCc2ccccc2)c(OC)c1 | · | · | – | · | · | –
O=C(Nc1nnc(-c2ccc(F)cc2)o1)c1cc(Cl)sc1Cl | 91 | – | – | – | – | –
CCCCC[C@@H](C)N1C[C@H](COCc2ccccc2)Oc2cc(N3CC[C@H](O)C3)ccc2S1(=O)=O | · | · | – | · | · | –
O=C(N/N=C/c1cc(Cl)cc([N+](=O)[O-])c1O)NC12CC3CC(CC(C3)C1)C2 | – | 53 | – | – | – | –
O=C1c2ccccc2C(c2nnnn2-c2ccc3c(c2)OCCO3)N1CCOc1ccccc1 (stereo not given) | · | · | – | · | · | –
Cc1cccc(-c2nnc(NC(=O)c3ccc(Cl)cc3)o2)c1 | 108 | – | – | – | – | –
COC(=O)C[C@H]1CC[C@@H]2[C@@H](COc3ccc(NC(=O)c4ccno4)cc3C(=O)N2C)O1 | · | · | – | · | · | –
CCC1CCCCN1CCCNC(=O)c1cn(C)c2ccc(S(=O)(=O)N(C)C3CCCCC3)cc2c1=O (stereo not given) | – | 56 | – | – | – | –
CCOc1ccc2nc(S(=O)(=O)NC(=O)C3(C)CCN3C(=O)CCc3cccs3)sc2c1 (stereo not given) | · | · | – | · | · | –
CCOC(=O)C(NC(=O)CC(C)C)(Nc1sc(C)c(CC)c1C#N)C(F)(F)F (stereo not given) | – | 50.7 | – | – | – | –
COc1cccc(CN[C@@H]2CC[C@@]34CCCN3C(=O)CCC[C@H]4C2)c1 | · | · | – | · | · | –
CCn1nc(C)cc1-c1nnc(SCC(=O)Nc2ccccc2)n1CCCOC | – | – | – | – | – | –
COC(=O)c1ccccc1NC(=O)c1nc(S(=O)(=O)Cc2ccccc2)ncc1Cl | – | 54 | – | – | – | –
CC1CCC2(CC1)CCC2NCc1ccc(Br)cc1 (stereo not given) | · | · | – | · | · | –
C[C@@H]1CC=C[C@@H]2[C@H]1C(=O)N(Cc1ccccc1)[C@H]2c1cccc(Br)c1 | – | 71.5 | – | – | – | –
Cc1noc(C)c1NC(=O)Nc1ccc2c(c1)C(=O)N([C@H](C)CO)C[C@H](C)[C@@H](CN(C)S(=O)(=O)c1ccc(F)cc1)O2 | – | 70 | – | – | – | –
CC1(C)c2ccccc2N(CC(N)=O)C12C=Cc1ccccc1O2 (stereo not given) | – | – | – | – | – | –
SMILES | CRFBP-R2 agonist | CRFR2-BP antag | Tn6 DDE FP | cardiac RTF act | RTF Ca sens inh | Tn7 DDE FP
CCOC(=O)[C@]12CCCCC/C=C\1N(CCc1ccc(Cl)cc1)C(=O)[C@H]2CC(=O)N1CCCC1 | · | · | – | · | · | –
COc1ccc(NC(=O)C2Cc3c(-c4cccc(C(C)=O)c4)ccnc3O2)cn1 (stereo not given) | · | · | – | · | · | –
CC1CCC2(CC1)CCN(CCCOC(=O)NCc1ccc(Cl)cc1)C2=O (stereo not given) | · | · | – | · | · | –
CCc1cccc2cc3c(N)c(C(=O)Nc4ccc(S(=O)(=O)N5CCCC5)cc4)sc3nc12 | 63 | – | – | – | – | –
COCCNC(=O)CN(CC1CCCO1)C(=O)CCC(=O)Nc1ccccn1 (stereo not given) | – | 57.1 | – | – | – | –
COc1ccccc1C(=O)NNC(=S)NC(=O)c1sc2ccccc2c1Cl | 170 | – | – | – | – | –
Cc1cc(C)n(-c2ccc(C(=O)Oc3ccc4c(c3)OCO4)cc2)n1 | – | 72.8 | – | – | – | –
C/C(=N\NC(=O)c1ccccc1NC(=O)c1ccc(Cl)cc1)c1ccncc1 | – | 71.5 | – | – | – | –
Cc1c(-c2ccc(Cl)cc2)[n+](=O)c(-c2ccccc2)cn1[O-] | – | 111 | – | · | · | –
O=C(Nc1cccc2ccccc12)N1CC=CCC1 | – | 88 | – | – | – | –
COC(=O)[C@H](C)NC(=O)Nc1ccc(S(N)(=O)=O)cc1 | – | – | – | – | – | –
Fc1ccc(OCc2nnc(-c3ccccc3Br)o2)c(Cl)c1 | – | – | – | – | – | –
CCOC(=O)C(NC(=O)CCl)(Nc1sc(C)c(CC)c1C#N)C(F)(F)F (stereo not given) | – | – | – | – | – | –
CCOc1ccccc1N1CCN(C(=O)C2CSC3(C)CCC(=O)N23)CC1 (stereo not given) | – | 72 | – | – | – | –
CCOC(=O)C1=NN(C(=O)c2ccc(C)cc2)C(O)(c2ccc(Cl)cc2)C1 (stereo not given) | 90 | – | – | – | – | –
CCN(CC)c1ccc(/C=C2/C(=O)c3ccc(C(=O)O)cc3C2=O)cc1 | 215 | – | – | 78 | – | –
CC1(C(=O)NS(=O)(=O)C2CC2)CCCN(C(=O)c2cccc(OC(F)(F)F)c2)C1 (stereo not given) | · | · | – | · | · | –
S=C(SCc1c(Cl)cccc1Cl)N1CCSCC1 | · | · | – | · | · | –
O=C1N=c2ccccc2=C1c1sc(Nc2ccc(O)cc2)nc1O | – | 60 | – | – | – | –
Cc1ccc(-n2c(SCC(=O)Nc3cccc4ccccc34)nnc2-c2cnccn2)cc1 | · | · | – | · | · | –
CC1(C2CC2)NC(=O)N(CC(=O)Nc2ccccc2F)C1=O (stereo not given) | – | 54 | – | – | – | –
CCCN1CCS(=O)(=O)N(Cc2cn(Cc3ccc(Cl)cc3)nn2)C(C(=O)OC)C1 (stereo not given) | · | · | – | · | · | –
O=C(Nc1ccc(Cl)c(Cl)c1)Oc1ccc(NC(=O)c2ccco2)cc1 | – | – | – | – | – | 19
Cc1ccc(C(=O)OCC(=O)c2cc(C)n(CC3CCCO3)c2C)cc1 (stereo not given) | – | 79 | – | – | – | –
O=C1NC(Cc2ccccc2)c2nc3ccc(Cl)cc3c(=O)n2-c2ncccc21 (stereo not given) | – | – | – | · | · | –
CCCc1nnc(NC(=O)Cn2c(=O)oc3cc(Br)ccc32)s1 | 79 | – | – | – | – | –
CCc1cc(-c2nnn(CCC3COCCO3)c2CC)cc(CC)c1-c1cn(CCc2c[nH]c3ccccc23)nn1 (stereo not given) | – | – | – | · | · | –
COc1ccc(-c2c(C(=O)c3ccccc3)[nH]c(N)c2C(=O)NCCc2c[nH]c3ccccc23)cc1 | · | · | – | · | · | –
